Where “and” joins values, the source holds several entries; their conditions need not be identical. Equal values may be shown once.
How the values were obtained:
HEK-293T = experiment: Multiplex assay against HEK293T; type: toxicity, cell-based; conditions: human
Outline: (§1)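 With compound added, live cells were imaged on a CQ1 microscope at 37°C and 5% CO2; staining with Hoechst33342, BioTracker Green Microtubule Cytoskeleton Dye, MitoTracker Red and Annexin V Alexa Fluor 680 had been done at seeding. The CellPathfinder machine-learning gating scheme split cells into Hoechst high-intensity objects or normal cells, normal cells into healthy, pyknosed or fragmented nuclei, and pyknosed cells into mitotic or apoptotic. The tubulin, mitochondrial-mass and membrane-permeability phenotypes are per cents of healthy-nucleus cells.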

Fibroblast = experiment: Multiplex assay against human fibroblast; type: toxicity, cell-based; outline: as §1
[1] = 12 h, 1 µM, compound concentration 1 uM
[2] = 12 h, 10 µM, compound concentration 10 uM
[3] = 24 h, 1 µM, compound concentration 1 uM
[4] = 24 h, 10 µM, compound concentration 10 uM
[5] = 48 h, 1 µM, compound concentration 1 uM
[6] = 48 h, 10 µM, compound concentration 10 uM

## C=CC(=O)Nc1cc(Nc2nccc(-n3cc(CN(C)C)c(-c4ccccc4)n3)n2)c(OC)cc1N1CCOCC1 [LAZERTINIB]
HEK-293T; [1]
  Population Apoptotic (%): 14.72% and 15.96%
  Population Fragmented Nuclei (%): 1.35% and 8.26%
  Population Hoechst High Intensity Objects (%): 0.67% and 0%
  Population Membrane Permeable-Phenotype (%): 0.77% and 5.88%
  Population Mitochondria Different-Phenotype (%): 33.85% and 11.76%
  Population Mitotic Cells (%): 85.28% and 84.04%
  Population Normal (%): 99.33% and 100%
  Population Pyknosed Nuclei (%): 54.88% and 77.69%
  Population Tubulin-Different-Phenotype (%): 31.54% and 82.35%
  Total Cell Count: 299 and 121
HEK-293T; [2]
  Population Apoptotic (%): 22.22% and 29.59%
  Population Fragmented Nuclei (%): 3.83% and 10%
  Population Healthy Nuclei (%): 22.97% and 8.33%
  Population Hoechst High Intensity Objects (%): 0.48% and 0%
  Population Membrane Permeable-Phenotype (%): 0%
  Population Mitochondria Different-Phenotype (%): 47.92% and 60%
  Population Mitotic Cells (%): 77.78% and 70.41%
  Population Normal (%): 99.52% and 100%
  Population Pyknosed Nuclei (%): 73.21% and 81.67%
  Population Tubulin-Different-Phenotype (%): 75% and 80%
  Total Cell Count: 210 and 120
HEK-293T; [3]
  Population Apoptotic (%): 15.83% and 31.58%
  Population Fragmented Nuclei (%): 1.82% and 4.92%
  Population Hoechst High Intensity Objects (%): 0.45% and 0%
  Population Membrane Permeable-Phenotype (%): 3.41% and 4.76%
  Population Mitochondria Different-Phenotype (%): 36.18% and 52.38%
  Population Mitotic Cells (%): 84.17% and 68.42%
  Population Normal (%): 99.55% and 100%
  Population Pyknosed Nuclei (%): 31.59% and 77.87%
  Population Tubulin-Different-Phenotype (%): 50.85% and 47.62%
HEK-293T; [4]
  Population Apoptotic (%): 46.43% and 51.06%
  Population Fragmented Nuclei (%): 3.95% and 6.25%
  Population Healthy Nuclei (%): 22.37% and 9.82%
  Population Hoechst High Intensity Objects (%): 1.3% and 0%
  Population Membrane Permeable-Phenotype (%): 1.96% and 0%
  Population Mitotic Cells (%): 53.57% and 48.94%
  Population Normal (%): 98.7% and 100%
  Population Pyknosed Nuclei (%): 73.68% and 83.93%
  Population Tubulin-Different-Phenotype (%): 100% and 54.55%
  Total Cell Count: 231 and 112
HEK-293T; [5]
  Population Apoptotic (%): 12.5% and 24.32%
  Population Fragmented Nuclei (%): 3.16% and 5.04%
  Population Healthy Nuclei (%): 82.41% and 41.73%
  Population Hoechst High Intensity Objects (%): 0.11% and 1.42%
  Population Membrane Permeable-Phenotype (%): 7.11% and 0%
  Population Mitochondria Different-Phenotype (%): 43.78% and 63.79%
  Population Mitotic Cells (%): 87.5% and 75.68%
  Population Normal (%): 99.89% and 98.58%
HEK-293T; [6]
  Population Apoptotic (%): 50% and 19.23%
  Population Fragmented Nuclei (%): 1.89% and 5.38%
  Population Healthy Nuclei (%): 64.67% and 34.62%
  Population Hoechst High Intensity Objects (%): 0%
  Population Membrane Permeable-Phenotype (%): 9.27% and 0%
  Population Mitochondria Different-Phenotype (%): 73.66% and 40%
  Population Mitotic Cells (%): 50% and 80.77%
  Population Normal (%): 100%
  Population Pyknosed Nuclei (%): 33.44% and 60%
  Total Cell Count: 317 and 130
Fibroblast; [1]
  Population Fragmented Nuclei (%): 17.06% and 10.42%
  Population Healthy Nuclei (%): 39.41% and 72.59%
  Population Hoechst High Intensity Objects (%): 0%
  Population Membrane Permeable-Phenotype (%): 5.97% and 4.26%
  Population Mitochondria Different-Phenotype (%): 13.43% and 12.77%
  Population Mitotic Cells (%): 97.3% and 84.09%
  Population Normal (%): 100%
  Population Pyknosed Nuclei (%): 43.53% and 16.99%
  Population Tubulin-Different-Phenotype (%): 26.87% and 71.81%
  Total Cell Count: 170 and 259
Fibroblast; [2]
  Population Apoptotic (%): 18.84% and 24.56%
  Population Fragmented Nuclei (%): 21.15% and 12.73%
  Population Healthy Nuclei (%): 34.62% and 72.47%
  Population Hoechst High Intensity Objects (%): 0%
  Population Membrane Permeable-Phenotype (%): 1.85% and 8.24%
  Population Mitochondria Different-Phenotype (%): 48.15% and 27.24%
  Population Mitotic Cells (%): 81.16% and 75.44%
  Population Normal (%): 100%
  Population Pyknosed Nuclei (%): 44.23% and 14.81%
  Population Tubulin-Different-Phenotype (%): 55.56% and 80.65%
  Total Cell Count: 156 and 385
Fibroblast; [3]
  Population Fragmented Nuclei (%): 8.12% and 9.88%
  Population Healthy Nuclei (%): 60.62% and 75.1%
  Population Hoechst High Intensity Objects (%): 0%
  Population Membrane Permeable-Phenotype (%): 6.19% and 3.68%
  Population Mitochondria Different-Phenotype (%): 23.71% and 17.89%
  Population Mitotic Cells (%): 90% and 52.63%
  Population Normal (%): 100%

Reference: ChEMBL document CHEMBL5724801, “EUbOPEN Chemogenomics Library - Multiplex” (2024)
